STAT3 inh-1: inhibitors of IL-6 induced STAT3 signaling; U3A cells, IL-6 STAT3-luciferase reporter, luminescence; host cell line lacks STAT1; inhibition, % at 5.5 µM; actives 0.89% (n = 190,000); AID 862;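 active means inhibition above the mean inhibition across all screened compounds plus 3 SD, cut at about 44% in these data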;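 further: 0% = DMSO only wells and 100% = 100 µM nifuroxazide control wells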
PPC-1+TRAIL kill: kills PPC-1 cancer cells in the presence of TRAIL; PPC-1 cells + TRAIL, ATPLite viability luminescence; AID 1443; cell killing (% activity), % at 4 µM or 5 µM; actives 0.41% (n = 220,000);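 active means cell killing above 50% in the first pass at 4 µM, then a duplicate retest at 5 µM averaging 50% or more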;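 further: plate controls were cells with TRAIL plus DMSO for no effect and medium-only wells lacking cells for full effect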
STAT1 blocker: reduces IFN-gamma driven STAT1 reporter signal. NIH 3T3 STAT1-luciferase reporter, luminescence. inhibition, % at 5.5 µM. actives 0.35% (n = 200,000);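 active means inhibition above a set limit, the mean inhibition across all tested compounds plus 3 SD, cut at about 34% in these data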;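 further: 0% = IFN-gamma with DMSO and 100% = IFN-gamma with 300 µM nifuroxazide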
STAT3 act: STAT3 signaling activation; U3A cells, IL-6 STAT3-luciferase reporter, luminescence; 100% = signal with IL-6 EC80 alone; activation (% of control), % at 5.6 µM; actives 0.91% (n = 190,000);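 active means activation above the screen-wide mean of compound activation plus 3 SD, cut at about 130% in these data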;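 further: 0% = background luminescence of wells with medium and substrate only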
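Material: STAT3-luciferase reporter U3A cells. Controls: IL-6-treated wells, 100% activation. Read-out: % activation versus median of IL-6-stimulated wells. Probe or stimulus: IL-6 stimulus at 33 ng/mL final. Timing: compound 1 h, then IL-6 6 h at 37 °C. Signal: reporter luminescence signal.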
TRAIL sens C8: caspase-8 TRAIL sensitization; NB7+C8 cells + TRAIL, ATPlite viability luminescence; inhibition (viability loss, TRAIL sensitization), % at 10 µM; actives 1% (n = 360,000);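 active means compounds causing at least 50% loss of cell viability in the single-dose screen, relative to plate controls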
STAT3 inh-2: STAT3 inhibition, confirmation assay; shares compounds with STAT3 inh-1; U3A cells, IL-6 STAT3 luciferase reporter, luminescence; cell line lacks STAT1; inhibition, % at 5.7 µM; actives 45% (n = 1,200); AID 1265;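 active means inhibition above the hit cutoff computed for the primary STAT3 screen, cut at about 44% in these data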;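 further: 0% = IL-6 plus DMSO and 100% = IL-6 plus nifuroxazide control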
NFkB inh STAT3ct: inhibits NF-kappaB, counter-screen to STAT3 inhibitors. shares compounds with STAT3 inh-1. inhibition, % at 5.7 µM. HEK293T NF-kB luciferase reporter, TNF-alpha induced. actives 36% (n = 1,200). AID 1308;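 active means inhibition above the mean of solvent-only control wells plus 3 SD, cutoff set per campaign, cut at about 13% in these data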;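 further: 0% = TNF-alpha with DMSO and 100% = TNF-alpha with MG high control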
STAT1 inh STAT3c: STAT1 inhibition in STAT3 inhibitor counter-screen; shares compounds with STAT3 inh-1; NIH 3T3 STAT1-luciferase reporter, IFN-gamma induced, luminescence; inhibition, % at 5.7 µM; actives 27% (n = 1,200); AID 1317;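 active means inhibition above the mean plus 3 SD of solvent-only control wells, limit set per screening run, cut at about 16% in these data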;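 further: 0% = DMSO with IFN-gamma and 100% = nifuroxazide control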
The depositor's hits bear a star. Most compounds without a hit are left out; they make up all but 1.8% or so of the library.

For COc1ccc(NC(=O)/C(Cl)=C(/Cl)S(=O)Cc2ccccc2)cn1 (stereo not given) the results were STAT3 inh-1 8, PPC-1+TRAIL kill 2, STAT1 blocker -112, STAT3 act 99 and TRAIL sens C8 96*.
COc1ccccc1NC(CC(=O)c1ccccc1)C(=O)OCC(=O)c1ccc(Br)cc1 (stereo not given) was read as STAT3 inh-1 35, PPC-1+TRAIL kill 14, STAT1 blocker -56, STAT3 act 70 and TRAIL sens C8 63*.
For CC(C)C(=O)Nc1ccc(-c2nc3cccnc3o2)cc1 the results were STAT3 inh-1 48*, PPC-1+TRAIL kill 37, STAT1 blocker -51, STAT3 act 61, TRAIL sens C8 47, STAT3 inh-2 15, NFkB inh STAT3ct -34 and STAT1 inh STAT3c -90.
Screening COc1ccc(CC(=O)N[C@@H](C)C(=O)N2CCC3(CC2)NCCc2[nH]cnc23)cc1 returned TRAIL sens C8 -28.
For COc1cc(OC)cc(C(=O)NC(C(=O)NCCc2ccccn2)C(C)C)c1 (stereo not given) the results were TRAIL sens C8 -23.
Screening O=S(=O)(c1ccc2c(c1)OCCO2)N1CCC(c2nc3ccccc3s2)CC1 returned STAT3 inh-1 53*, PPC-1+TRAIL kill -1, STAT1 blocker 8, STAT3 act 54, TRAIL sens C8 10, STAT3 inh-2 44*, NFkB inh STAT3ct 10 and STAT1 inh STAT3c -7.
Cc1cccc(OCC(=O)Nc2cc(NC(=O)COc3cccc(C)c3C)cc(C(=O)O)c2)c1C was read as TRAIL sens C8 -2.
Screening COC(=O)C[C@@H]1CC[C@H](NC(=O)Nc2cccc(F)c2)[C@@H](CO)O1 returned TRAIL sens C8 -1.
`Cc1ccc(-c2nc3cc(NC(=O)C(C)C)ccc3o2)cc1` gave STAT3 inh-1 45*, PPC-1+TRAIL kill 36, STAT1 blocker -95, STAT3 act 63, TRAIL sens C8 46, STAT3 inh-2 -1, NFkB inh STAT3ct -38 and STAT1 inh STAT3c -216.
For COCCn1nnnc1C(c1cc2cc(C)ccc2[nH]c1=O)N1CCN(C2CCCCC2)CC1 (stereo not given) the results were STAT3 inh-1 -1, PPC-1+TRAIL kill 23, STAT1 blocker -2, STAT3 act 109 and TRAIL sens C8 0.
For CC(C)(C)NC(=O)COC(=O)c1snc(C(=O)NC2CCCCC2)c1N the results were STAT3 inh-1 76*, PPC-1+TRAIL kill 8, STAT1 blocker -1, STAT3 act 36, TRAIL sens C8 26, STAT3 inh-2 72*, NFkB inh STAT3ct 22* and STAT1 inh STAT3c 1.
Screening CC(=O)c1cc2cccc(OC3(C)CCN(Cc4ccc5ccccc5c4)C3)c2o1 (stereo not given) returned TRAIL sens C8 7.
Screening CC(C)CC(=O)Nc1ccc2oc(-c3ccncc3)nc2c1 returned STAT3 inh-1 20, PPC-1+TRAIL kill 15, STAT1 blocker -21, STAT3 act 89 and TRAIL sens C8 11.
For O=C(NC(=S)Nc1ccc(N2CCCCC2)c(Cl)c1)c1ccc2c(c1)OCCO2 the results were STAT3 inh-1 64*, PPC-1+TRAIL kill 12, STAT1 blocker 4, STAT3 act 52, TRAIL sens C8 14, STAT3 inh-2 66*, NFkB inh STAT3ct 22* and STAT1 inh STAT3c 4.
`O=C(Nc1cccc(Br)c1)c1ccc(Cl)c(S(=O)(=O)N2CCOCC2)c1` gave STAT3 inh-1 73*, PPC-1+TRAIL kill 30, STAT1 blocker 12, STAT3 act 40, TRAIL sens C8 38, STAT3 inh-2 66*, NFkB inh STAT3ct 15* and STAT1 inh STAT3c 13.
CCOC(=O)CNC(=O)CSc1ccc(-c2nc3ccccc3[nH]2)cn1 was read as TRAIL sens C8 -7.
`C#CCOCCOCCOCCNc1nc(N2CCN(C(=O)CCCCCCCCCCNC(=O)[C@H](CCCCN)n3cc(C)nn3)CC2)nc(N2CCN(C(=O)CCCCCCCCCCNC(=O)[C@@H]([C@H](C)O)n3cc(C)nn3)CC2)n1` gave TRAIL sens C8 26.
For Cc1ccc(/C=C/c2nc3ccccc3[nH]2)o1 the results were STAT3 inh-1 54*, PPC-1+TRAIL kill 12, STAT1 blocker 10, STAT3 act 59, TRAIL sens C8 17, STAT3 inh-2 -16, NFkB inh STAT3ct -15 and STAT1 inh STAT3c -34.
`COc1ccc(S(=O)(=O)NC(=O)C2(C)CCN2C(=O)Cc2cccc3ccccc23)cc1` (stereo not given) gave TRAIL sens C8 -14.
For CS(=O)(=O)N1CCCC(c2nc(-c3ccc(S(=O)(=O)NCc4ccccc4)cc3)no2)C1 (stereo not given) the results were STAT3 inh-1 66*, PPC-1+TRAIL kill -1, STAT1 blocker 14, STAT3 act 47, TRAIL sens C8 30, STAT3 inh-2 72*, NFkB inh STAT3ct 26* and STAT1 inh STAT3c 22*.
`CCCc1ccc(-c2ccc(/C=C/C(=O)O)cc2)nc1` gave STAT3 inh-1 96*, PPC-1+TRAIL kill 56*, STAT1 blocker -24, STAT3 act 20, TRAIL sens C8 85*, STAT3 inh-2 94*, NFkB inh STAT3ct 69* and STAT1 inh STAT3c -35.
CCOC(=O)c1ccc(NC(=O)CCS(=O)(=O)Cc2ccccc2)cc1 was read as TRAIL sens C8 3.
For COC(=O)[C@]12CCCCC=C1N(Cc1ccco1)C(=O)[C@H](CC(=O)NCC13CC4CC(CC(C4)C1)C3)C2 the results were TRAIL sens C8 -3.
Screening CCOc1ccc(NC(=O)c2cnsn2)cc1 returned STAT3 inh-1 49*, PPC-1+TRAIL kill -7, STAT1 blocker -24, STAT3 act 60, TRAIL sens C8 29, STAT3 inh-2 14, NFkB inh STAT3ct -26 and STAT1 inh STAT3c -46.
Screening CCN1C(=O)[C@H]2[C@@H](c3ccc(OC)cc3)N[C@]3(CCCN(Cc4ccc(Br)cc4)C3=O)[C@H]2C1=O returned TRAIL sens C8 -11.
`CCCCN(CC)C(=O)c1cc2cc3ccc(OC)cc3nc2o1` gave STAT3 inh-1 -7, PPC-1+TRAIL kill -6, STAT1 blocker -25, STAT3 act 108 and TRAIL sens C8 0.
Oc1c(C=Nc2ccccc2)sc2ccccc12 was read as STAT3 inh-1 66*, STAT1 blocker -20, STAT3 act 48, TRAIL sens C8 17, STAT3 inh-2 -16, NFkB inh STAT3ct -29 and STAT1 inh STAT3c -21.
Screening CC1(C(=O)Nc2ccc3c(c2)OCCO3)CCN1C(=O)Cc1ccc(-c2ccccc2)cc1 (stereo not given) returned TRAIL sens C8 10.
Screening CC(C)C[C@H]1CN([C@@H](Cc2ccc(O)cc2)CN2CCC[C@H]2CN2C(=O)C(=O)NC[C@@H]2Cc2ccccc2)C(=O)C(=O)N1CC1CCCCCC1 returned TRAIL sens C8 -2.

High-throughput results: PubChem, several laboratories
